Experimental data reported in ChEMBL document CHEMBL1156154, “Heterocyclic fused pyridone carboxylic acid M(1) positive allosteric modulators” (Bioorg Med Chem Lett, 2010).
Active and inactive are the calls of the source. The calls are words filed in the database; no cut-off is given here.

What was measured:
[1] = target: T1, Muscarinic acetylcholine receptor M2 (Homo sapiens) (UniProt P08172); test: Positive allosteric modulator activity at human muscarinic acetylcholine M2 receptor expressed in CHO cells assessed as effect on acetylcholine-induced intracellular calcium mobilization by FLIPR assay; type: functional, cell-based
T1 sequence (whole entry): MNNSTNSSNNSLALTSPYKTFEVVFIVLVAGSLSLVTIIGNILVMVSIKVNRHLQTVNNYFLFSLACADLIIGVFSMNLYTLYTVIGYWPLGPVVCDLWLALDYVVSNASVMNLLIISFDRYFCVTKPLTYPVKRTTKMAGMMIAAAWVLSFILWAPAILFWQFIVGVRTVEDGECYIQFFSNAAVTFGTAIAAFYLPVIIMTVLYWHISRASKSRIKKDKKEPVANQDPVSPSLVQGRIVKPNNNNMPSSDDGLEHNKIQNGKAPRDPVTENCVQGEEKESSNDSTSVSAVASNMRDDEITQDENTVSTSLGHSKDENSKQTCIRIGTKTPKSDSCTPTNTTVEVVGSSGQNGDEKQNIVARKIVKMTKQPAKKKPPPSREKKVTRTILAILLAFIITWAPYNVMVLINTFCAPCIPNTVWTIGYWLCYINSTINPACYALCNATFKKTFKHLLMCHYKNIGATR

[2] = target: T2, Muscarinic acetylcholine receptor M1 (Homo sapiens) (UniProt P11229); test: Positive allosteric modulator activity at human muscarinic M1 receptor expressed in CHO cells assessed as effect on acetylcholine-induced intracellular calcium mobilization by FLIPR assay relative to acetylcholine; type: functional, cell-based
T2 sequence (whole entry): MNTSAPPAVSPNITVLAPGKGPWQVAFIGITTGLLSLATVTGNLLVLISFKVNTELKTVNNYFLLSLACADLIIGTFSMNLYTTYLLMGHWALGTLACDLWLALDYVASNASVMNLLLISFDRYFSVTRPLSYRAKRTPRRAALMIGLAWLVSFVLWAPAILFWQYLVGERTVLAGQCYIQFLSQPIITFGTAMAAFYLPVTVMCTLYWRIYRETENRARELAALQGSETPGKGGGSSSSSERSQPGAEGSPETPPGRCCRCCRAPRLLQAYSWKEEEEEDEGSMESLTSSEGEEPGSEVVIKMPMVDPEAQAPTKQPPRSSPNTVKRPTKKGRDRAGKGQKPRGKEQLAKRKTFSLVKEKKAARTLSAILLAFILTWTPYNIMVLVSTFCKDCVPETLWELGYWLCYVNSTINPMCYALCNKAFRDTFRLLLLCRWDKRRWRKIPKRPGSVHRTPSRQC
Method in brief: (§1)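 CHO cells expressing human M1 were run with an EC20 concentration of acetylcholine. Calcium mobilization was read on a FLIPR384. Potency is reported as the inflection point. Percent max is the compound plus EC20 ACh response relative to the maximal acetylcholine effect.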

[3] = target: T2, Muscarinic acetylcholine receptor M1 (Homo sapiens); test: Positive allosteric modulator activity at human muscarinic M1 receptor expressed in CHO cells assessed as effect on acetylcholine-induced intracellular calcium mobilization by FLIPR assay; type: functional, cell-based; method in brief: as §1
[4] = target: Muscarinic acetylcholine receptor M3 (Homo sapiens) (UniProt P20309); test: Positive allosteric modulator activity at human muscarinic M3 receptor expressed in CHO cells assessed as effect on acetylcholine-induced intracellular calcium mobilization by FLIPR assay; type: functional, cell-based
Muscarinic acetylcholine receptor M3 (Homo sapiens), sequence (P20309 whole entry, looked up): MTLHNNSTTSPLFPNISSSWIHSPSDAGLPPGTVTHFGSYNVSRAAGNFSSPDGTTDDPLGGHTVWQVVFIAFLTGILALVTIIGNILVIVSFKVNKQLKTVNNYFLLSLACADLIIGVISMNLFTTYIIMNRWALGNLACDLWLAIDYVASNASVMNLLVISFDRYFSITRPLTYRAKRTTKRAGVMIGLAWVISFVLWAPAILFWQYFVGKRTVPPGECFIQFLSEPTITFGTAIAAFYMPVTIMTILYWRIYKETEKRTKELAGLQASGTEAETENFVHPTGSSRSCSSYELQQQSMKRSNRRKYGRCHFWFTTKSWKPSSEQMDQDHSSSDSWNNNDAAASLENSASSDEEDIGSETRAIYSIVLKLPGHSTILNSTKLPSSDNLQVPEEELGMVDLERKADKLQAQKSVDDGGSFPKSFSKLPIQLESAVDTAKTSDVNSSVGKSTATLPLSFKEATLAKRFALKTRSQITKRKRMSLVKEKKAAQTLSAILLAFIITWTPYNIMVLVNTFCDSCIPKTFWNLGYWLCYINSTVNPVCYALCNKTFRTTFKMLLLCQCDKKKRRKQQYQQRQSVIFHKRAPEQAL

[5] = target: T3, Muscarinic acetylcholine receptor M4 (Homo sapiens) (UniProt P08173); test: Positive allosteric modulator activity at human muscarinic M4 receptor expressed in CHO cells assessed as effect on acetylcholine-induced intracellular calcium mobilization by FLIPR assay; type: functional, cell-based
T3 sequence (whole entry): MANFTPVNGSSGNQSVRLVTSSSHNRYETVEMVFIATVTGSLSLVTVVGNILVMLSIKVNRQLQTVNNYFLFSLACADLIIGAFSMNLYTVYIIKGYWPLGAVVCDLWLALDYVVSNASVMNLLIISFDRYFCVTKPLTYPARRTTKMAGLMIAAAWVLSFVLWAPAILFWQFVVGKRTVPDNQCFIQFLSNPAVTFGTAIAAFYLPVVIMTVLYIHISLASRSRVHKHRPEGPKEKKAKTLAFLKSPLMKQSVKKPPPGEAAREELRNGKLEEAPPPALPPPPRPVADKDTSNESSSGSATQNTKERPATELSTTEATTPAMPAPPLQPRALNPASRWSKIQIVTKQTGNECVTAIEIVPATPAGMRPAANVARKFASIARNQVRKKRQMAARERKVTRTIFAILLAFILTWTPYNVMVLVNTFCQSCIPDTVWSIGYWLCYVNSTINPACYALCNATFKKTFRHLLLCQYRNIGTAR

[6] = Plasma protein binding in rat serum by equilibrium dialysis method
[7] = Plasma protein binding in human serum by equilibrium dialysis method

Activity [1]	Emax [2]	IP [3]	Activity [4]	Activity [5]	fraction unbound [6]	fraction unbound [7]	SMILES
inactive	69%	3.5 µM	inactive	inactive			O=C(O)c1cn(Cc2ccc(-c3ccccc3)cc2)c2nsnc2c1=O
inactive	78%	0.37 µM	inactive	inactive	0.004	0.007	O=C(O)c1cn(Cc2ccc(-c3ccccc3)cc2)c2sccc2c1=O
inactive		0.038 µM	inactive	inactive	0.099	0.117	Nc1cccc(-c2ccc(Cn3cc(C(=O)O)c(=O)c4sccc43)nc2)c1
inactive		1.03 µM	inactive	inactive			Cc1cn(-c2ccc(Cn3cc(C(=O)O)c(=O)c4ccncc43)cc2)cn1
inactive		0.24 µM	inactive	inactive	0.259	0.199	O=C(O)c1cn(Cc2ccc(-n3ccnc3)cc2)c2ccsc2c1=O
inactive	48%	87.2 µM	inactive	inactive			O=C(O)c1cn(Cc2ccc(-c3ccccc3)cc2)c2ncncc2c1=O
inactive		1.05 µM	inactive	inactive			O=C(O)c1cn(Cc2ccc(-c3cccnc3)cn2)c2ccsc2c1=O
inactive		1.14 µM	inactive	inactive			O=C(O)c1cn(Cc2ccc(-n3cccn3)cc2)c2cnccc2c1=O
inactive	56%	0.58 µM	inactive	inactive	0.003	0.008	O=C(O)c1cn(Cc2ccc(-c3ccccc3)cc2)c2ncccc2c1=O
inactive		17.9 µM	inactive	inactive			Cc1ccnn1-c1ccc(Cn2cc(C(=O)O)c(=O)c3cccnc32)cc1
inactive		0.57 µM	inactive	inactive			O=C(O)c1cn(Cc2ccc(-c3cccnc3)cc2)c2ccsc2c1=O
inactive	76%	3.35 µM	inactive	inactive			O=C(O)c1cn(Cc2ccc(-c3ccccc3)cc2)c2csnc2c1=O
inactive		0.34 µM	inactive	inactive	0.052	0.233	Cc1cn(-c2ccc(Cn3cc(C(=O)O)c(=O)c4cccnc43)cc2)cn1
inactive		0.51 µM	inactive	inactive			Cc1ccn(-c2ccc(Cn3cc(C(=O)O)c(=O)c4sccc43)cc2)n1
inactive	4%	> 100 µM	inactive	inactive			O=C(O)c1cn(Cc2ccc(-c3ccccc3)cc2)c2ccncc2c1=O
inactive		1.66 µM	inactive	inactive			O=C(O)c1cn(Cc2ccc(-c3ccsc3)cn2)c2ccsc2c1=O
inactive		13 µM	inactive	inactive			Cc1ccnn1-c1ccc(Cn2cc(C(=O)O)c(=O)c3ccncc32)cc1
inactive	92%	0.21 µM	inactive	inactive			O=C(O)c1cn(Cc2ccc(-c3ccccc3)cc2)c2ccccc2c1=O
inactive		0.5 µM	inactive	inactive			CN(C)c1ccc(-c2ccc(Cn3cc(C(=O)O)c(=O)c4sccc43)nc2)cn1
inactive		0.56 µM	inactive	inactive		0.012	Cc1ccn(-c2ccc(Cn3cc(C(=O)O)c(=O)c4cccnc43)cc2)n1
inactive	90%	0.15 µM	inactive	inactive	0.008	0.013	O=C(O)c1cn(Cc2ccc(-c3ccccc3)cc2)c2ccsc2c1=O
inactive		2 µM	inactive	inactive			COc1ccc(-c2ccc(Cn3cc(C(=O)O)c(=O)c4sccc43)nc2)cn1
inactive		0.81 µM	inactive	inactive	0.048	0.061	O=C(O)c1cn(Cc2ccc(-n3cccn3)cc2)c2ncccc2c1=O
inactive		0.81 µM	inactive	inactive			O=C(O)c1cn(Cc2ccc(-c3ccnc(Cl)c3)cn2)c2ccsc2c1=O
inactive	92%	1.38 µM	inactive	inactive			O=C(O)c1cn(Cc2ccc(-c3ccccc3)cc2)c2cccnc2c1=O
inactive	34%	5.95 µM	inactive	inactive			O=C(O)c1cn(Cc2ccc(-c3ccccc3)cc2)c2nnccc2c1=O
inactive		0.6 µM	inactive	inactive			O=C(O)c1cn(Cc2ccc(-c3ccncc3)cc2)c2ccsc2c1=O
inactive	62%	0.43 µM	inactive	inactive			O=C(O)c1cn(Cc2ccc(-c3ccccc3)cc2)c2cnccc2c1=O
inactive		0.15 µM	inactive	inactive	0.009	0.066	Cn1cc(-c2ccc(Cn3cc(C(=O)O)c(=O)c4sccc43)cc2)cn1
inactive	96%	0.78 µM	inactive	inactive	0.023	0.023	O=C(O)c1cn(Cc2ccc(-c3ccccc3)cc2)c2nccnc2c1=O
